Measurements: ChEMBL document CHEMBL4765426, “Design, synthesis and in vitro anti-influenza A virus evaluation of novel quinazoline derivatives containing S-acetamide and NH-acetamide moieties at C-4” (Eur J Med Chem, 2020)

Key:
Influenza A virus [1] = experiment: Antiviral activity against Influenza A virus A/WSN/33(H1N1) infected in HEK293T-Gluc cells pretreated for 2 hrs followed by viral infection and measured after 24 hrs by Gaussia luciferase reporter gene assay; type: functional, organism-based; conditions: A/WSN/1933(H1N1), HEK-293T
Outline: (§1)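 Reporter cells were HEK293T cells stably transfected with pLenti6-Gluc, which constitutively expresses negative-strand Gaussia luciferase RNA that becomes positive-strand on IAV infection. Cells were infected with A/WSN/33 or A/PR/8/1934 (H1N1). Antiviral activity was read as Gluc signal, and IC50 values were derived. Ribavirin served as positive control.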

[2] = Cytotoxicity against human HEK293T cells assessed as reduction in cell viability after 48 hrs by CCK8 assay; type: cell-based, HEK-293T
[3] = Selectivity index, ratio of CC50 for human HEK293T cells to IC50 for Influenza A virus A/WSN/33(H1N1) infected in HEK293T-Gluc cells; type: toxicity, cell-based; conditions: read-out: Ratio CC50/IC50
[4] = Cytotoxicity against human A549 cells assessed as reduction in cell viability after 48 hrs by CCK8 assay; type: cell-based
Influenza A virus [5] = experiment: Antiviral activity against Influenza A virus A/PR/8/34 (H1N1) infected in HEK293T-Gluc cells pretreated for 2 hrs followed by viral infection and measured after 24 hrs by Gaussia luciferase reporter gene assay; type: functional, organism-based; conditions: A/Puerto Rico/8/1934(H1N1), HEK-293T; outline: as §1
Influenza A virus [6] = experiment: Antiviral activity against Influenza A virus A/WSN/33(H1N1) infected in HEK293T-Gluc cells assessed as inhibition of virus infection at 10 uM pretreated for 2 hrs followed by viral infection and measured after 24 hrs by Gaussia luciferase reporter gene assay; type: functional; conditions: A/WSN/1933(H1N1), HEK-293T, time 26 hrs
Outline: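 A single-concentration screen at 10 μM was run against A/WSN/33 (H1N1) in HEK293T-Gluc reporter cells. These cells carry a stably transfected pLenti6-Gluc construct expressing negative-strand Gaussia luciferase RNA that is converted to positive strand upon infection. Inhibition ratio of infection was read from Gluc activity.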

SMILES | IC50 (Influenza A virus [1]) | CC50 at 48 h [2] | selectivity ratio [3] | CC50 at 48 h [4] | IC50 (Influenza A virus [5]) | inhibition at 10 µM (Influenza A virus [6])
O=C(CSc1nc(N2CCCC2)nc2ccccc12)NC1CC1 | 38.2 µM | > 100 µM | > 2.61 |  |  | 
O=C(CNc1nc(N2CCc3ccccc3C2)nc2ccccc12)Nc1ccc2ccccc2c1 | 3.43 µM | > 100 µM | > 29.1 |  |  | 
CCN(CC)c1nc(SCC(=O)Nc2ccccc2)c2ccccc2n1 | 7.18 µM | > 100 µM | > 13.9 | > 100 µM | 1.69 µM | 
CCN(CC)c1nc(SCC(=O)NCc2ccccc2)c2ccccc2n1 | 19.2 µM | > 100 µM | > 5.22 |  |  | 
CCOc1ccc(NC(=O)CSc2c[nH]c3ccc(Br)cc23)cc1 | 4.18 µM | 44 µM | 10.5 | 71.4 µM | 0.33 µM | 90.2%
O=C(CNc1nc(N2CCCC2)nc2ccccc12)Nc1ccccc1 | 1.88 µM | 23.3 µM | 12.4 | 19 µM | 1.47 µM | 95.8%
CCN(CC)c1nc(NCC(=O)NCc2ccccc2)c2ccccc2n1 | 5 µM | > 100 µM | > 20 | > 100 µM | 5.8 µM | 
O=C(CNc1nc(N2CCc3ccccc3C2)nc2ccccc12)Nc1ccccc1 | 3.88 µM | 36.6 µM | 9.44 | 10.7 µM | 0.41 µM | 98.2%
